Experimental data reported in ChEMBL document CHEMBL5030567, “Macrocyclic Inhibitors of HGF-Activating Serine Proteases Overcome Resistance to Receptor Tyrosine Kinase Inhibitors and Block Lung Cancer Progression” (J Med Chem, 2021).
The source made the active and inactive calls. No cut-off for these calls is given here. Numbered stars: 1 amine (or outer) side, 2 acyl side, 3 side chain; on linkers, the order of the positions; unused ones are H or OH. Square brackets hold non-standard residues; d marks the D form. Peptide text beside a SMILES is read from it. X1 = N=C(N)NCCC[C@H](N[*:1])C(=O)c1nc2ccc(C(=O)[*:2])cc2s1

Columns and labels:
[1] = Stability in human plasma assessed as half life; format: ADME, cell-free
[2] = Stability in mouse plasma assessed as half life; format: ADME, cell-free
NCI-H596 [3] = assay: Antitumor activity against human NCI-H596 cells xenografted in hHGF knock in NSG mouse assessed as tumor growth inhibition at 50 mg/kg, ip administered daily for 25 days; format: functional, organism-based; details: time 25.0 day
[4] = Acute toxicity in NSG mouse at 20 to 100 mg/kg, ip administered for 7 days; format: organism-based; details: in vivo, dose 20-100 mg/kg, time 7 day
[5] = target: T1, Suppressor of tumorigenicity 14 protein (Homo sapiens) (UniProt Q9Y5Y6); assay: Inhibition of recombinant human N-terminal met-His6-tagged matriptase catalytic domain (Gly596 to Val855 residues) expressed in Escherichia coli mediated pro-HGF activation preincubated for 30 mins followed by pro-HGF addition and measured after 1 hr by immunoblotting analysis
T1 sequence (whole entry): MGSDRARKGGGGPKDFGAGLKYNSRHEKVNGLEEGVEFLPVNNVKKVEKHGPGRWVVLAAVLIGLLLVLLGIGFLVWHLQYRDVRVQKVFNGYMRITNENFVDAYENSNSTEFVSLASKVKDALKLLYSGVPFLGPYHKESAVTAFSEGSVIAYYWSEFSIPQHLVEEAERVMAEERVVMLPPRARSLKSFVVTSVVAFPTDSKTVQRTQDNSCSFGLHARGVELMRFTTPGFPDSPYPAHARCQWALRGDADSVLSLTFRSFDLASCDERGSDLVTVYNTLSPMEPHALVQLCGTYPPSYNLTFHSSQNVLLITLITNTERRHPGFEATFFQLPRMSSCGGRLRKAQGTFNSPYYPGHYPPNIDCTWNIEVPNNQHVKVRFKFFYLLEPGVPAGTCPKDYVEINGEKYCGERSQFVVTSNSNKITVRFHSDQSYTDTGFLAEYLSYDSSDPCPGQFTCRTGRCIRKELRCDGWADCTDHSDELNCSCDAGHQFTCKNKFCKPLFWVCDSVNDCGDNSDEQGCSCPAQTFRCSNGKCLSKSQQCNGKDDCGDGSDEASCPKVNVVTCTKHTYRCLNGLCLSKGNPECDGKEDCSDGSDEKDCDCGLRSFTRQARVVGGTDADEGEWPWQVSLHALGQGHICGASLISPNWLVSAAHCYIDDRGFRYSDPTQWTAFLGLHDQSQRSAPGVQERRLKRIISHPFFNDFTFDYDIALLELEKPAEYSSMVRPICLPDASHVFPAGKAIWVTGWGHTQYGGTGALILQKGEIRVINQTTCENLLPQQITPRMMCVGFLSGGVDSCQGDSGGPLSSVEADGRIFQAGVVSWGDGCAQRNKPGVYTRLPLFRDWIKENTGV
Outline: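 Recombinant pro-HGF (10 ng) incubated one hour with matriptase (1 nM), hepsin (10 nM) or HGFA (5 nM), with or without inhibitor. Processing detected by immunoblot with a polyclonal antibody recognizing pro-HGF and the HGF alpha and beta chains; active HGF served as positive control.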

NCI-H596 [6] = assay: Inhibition of pro-HGF stimulated cell growth in human H596 cells at 10 uM by ELISA; format: functional, cell-based
[7] = Stability in mouse liver microsomes assessed as half life; format: ADME, Microsome
Coagulation factor X = Coagulation factor X (Homo sapiens, UniProt P00742); assay: Inhibition of recombinant C-terminal 10His-tagged human coagulation factor 10a (Leu24 to Lys488 residues) expressed in baculovirus infected Sf9 insect cells using Bz-Ile-Glu-Gly-Arg-pNA as substrate preincubated for 30 mins followed by substrate addition by chromogenic assay
[8] = Half life in mouse plasma at 20 mg/kg, ip; format: ADME, organism-based; details: in vivo, 20 mg/kg
[9] = Plasma protein binding in mouse assessed as unbound fraction; format: ADME, cell-free
[10] = Toxicity in hHGF knock in NSG mouse xenografted with human NCI-H596 cells at 50 mg/kg, ip administered daily for 25 days; format: organism-based; details: in vivo, 600 h, time 25 day

For CC(=O)N[C@@H](CO)C(=O)N[C@@H](CCCCN)C(=O)N[C@@H](CC(C)C)C(=O)N[C@@H](CCCNC(=N)N)C(=O)c1nc2ccc(C(=O)N[C@H](C(N)=O)C(C)C)cc2s1 (Ac-SKL[X1]V-NH2), the t1/2 [1] was 2.33 h, the t1/2 [2] was 3.07 h and the Activity (NCI-H596 [3]) was “Active”. The Activity [4] was “Non-Toxic”, the inhibition [5] was “Active” and the inhibition (NCI-H596 [6]) was “Active”. It also gave a t1/2 [7] greater than 2.42 h, an IC50 (Coagulation factor X) of 770 nM and a t1/2 [8] of 2 h. The fraction unbound [9] was 0.167 and the Activity [10] was “Non-Toxic”.
